Structures are written as SMILES.

Series [1] is described as follows: Chemical stability of the compound in phosphate buffer at pH 7.4 assessed as half life at 100 uM after 30 mins by RP-HPLC analysis. Type of series: physicochemical. The method, boiled down:
(§1)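 10 mM methanol stock diluted into 50 mM phosphate buffer pH 7.4 prewarmed to 37 °C, final 100 µM; maintained at 37.0 ± 0.5 °C, sampled every 30 min by RP-HPLC (C8, methanol/water 0.1% TFA) for parent loss and oxime formation; first-order kinetics for t1/2; triplicate.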

Series [2] in a line: Chemical stability of the compound in acidic medium at pH 1 after 6 hrs by RP-HPLC analysis. It is filed as physicochemical. As to conditions: buffer, pH 1, 6 h. The method, boiled down:
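Compound added from 10 mM methanol stock into 0.1 M HCl (pH 1) at 37 °C, final 100 µM; held at 37.0 ± 0.5 °C and analysed by RP-HPLC every 30 min for unchanged compound and oxime product; triplicate incubations; C8 column, methanol/water with 0.1% TFA.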

Series [3] in a line: Chemical stability of the compound in basic medium assessed as half life at pH 10 after 6 hrs by RP-HPLC analysis. Type of series: physicochemical. In outline:
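Run in 0.1 M phosphate buffer, pH 10, at 37.0 ± 0.5 °C, compound 100 µM final (from 10 mM methanol stock); RP-HPLC every 30 min quantifying parent and oxime; ring opening treated as first-order for half-life; triplicate incubations.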

Series [4] can be described thus: Dissociation constant, pKa of the compound by potentiometric titration. It is filed as physicochemical. In outline: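 Potentiometric titration under N2 at 25.0 ± 0.1 °C; about 1 mM compound in at least five water–methanol mixtures (24-58 wt% MeOH), ionic strength 0.15 M KCl, acidified to pH 1.8 with 0.5 N HCl, titrated with 0.5 N KOH to pH 10.5; aqueous pKa by Yasuda-Shedlovsky extrapolation to zero cosolvent.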

The target of series [5] is Dihydroorotate dehydrogenase (quinone), mitochondrial (Rattus norvegicus, UniProt Q63707). As to the kind of experiment: Inhibition of DHODH in Wistar rat liver homogenates by DCIP reduction assay. Type of series: tissue-based.
Dihydroorotate dehydrogenase (quinone), mitochondrial, sequence (Q63707 whole entry): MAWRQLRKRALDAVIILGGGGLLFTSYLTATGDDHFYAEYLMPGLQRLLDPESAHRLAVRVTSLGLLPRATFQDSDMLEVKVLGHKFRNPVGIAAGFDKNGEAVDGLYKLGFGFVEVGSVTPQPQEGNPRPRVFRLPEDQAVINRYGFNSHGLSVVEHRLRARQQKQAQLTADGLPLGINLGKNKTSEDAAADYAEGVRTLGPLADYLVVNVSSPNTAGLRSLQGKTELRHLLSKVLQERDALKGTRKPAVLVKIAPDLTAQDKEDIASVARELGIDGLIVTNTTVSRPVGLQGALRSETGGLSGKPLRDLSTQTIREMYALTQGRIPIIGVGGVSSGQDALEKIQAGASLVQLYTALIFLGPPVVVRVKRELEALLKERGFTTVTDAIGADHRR
Series [6] is described as follows: Chemical stability of the compound in phosphate buffer at pH 7.4 assessed as unchanged compound level at 100 uM after 24 hrs by RP-HPLC analysis. It is filed as physicochemical. The settings on record: read-out: Stability. In outline:
as §1

The term half-life denotes how long it takes for the measured level to halve. Take `O=C(Nc1ccc(C(F)(F)F)cc1)c1cnon1`: the half-life at 100 µM in series [1] came to 1.38 h. Moreover, the Stability entry in series [2] was “Stable”. Moreover, the half-life in series [3] was less than 0.0167 h.

Consider `O=C(Nc1cccc(C(F)(F)F)c1)c1cnon1`, for which the half-life at 100 µM in series [1] was determined as 1.68 h.

`O=C(Nc1cc(C(F)(F)F)cc(C(F)(F)F)c1)c1cnon1`: the half-life at 100 µM in series [1] is 1.52 h.

`O=C(Nc1ccc(F)cc1)c1cnon1`: in series [1], the half-life at 100 µM amounted to 1.48 h.

For the compound `O=C(Nc1cccc(F)c1)c1cnon1`, the half-life at 100 µM in series [1] was found to be 1.81 h.

Take `O=C(Nc1ccccc1F)c1cnon1`: the half-life at 100 µM in series [1] was found to be 1.7 h.

In the case of `O=C(Nc1cc(F)cc(F)c1)c1cnon1`, the half-life at 100 µM in series [1] stood at 1.53 h.

As for `O=C(Nc1ccc([N+](=O)[O-])cc1)c1cnon1`, in series [1], the half-life at 100 µM is 1.15 h.

On to `O=C(Nc1ccccc1)c1cnon1`, for which, in series [1], the half-life at 100 µM was found to be 2.06 h.

On to `Cc1ccc(NC(=O)c2cnon2)cc1`, for which, in series [1], the half-life at 100 µM stood at 1.89 h.

Take `COc1ccc(NC(=O)c2cnon2)cc1`: the half-life at 100 µM in series [1] stood at 1.77 h.

For the compound `O=C(Nc1ccc(-c2ccccc2)cc1)c1cnon1`, the half-life at 100 µM in series [1] came out at 1.28 h.

Usually pKa stands for the pH at which an ionisable group is half protonated. Higher therefore signals a group that holds its proton tightly. As usually defined, the IC50 is the concentration that inhibits the measured activity by half. Read a high IC50 as a need for much substance. For `N#C/C(=N\O)C(=O)Nc1ccc(C(F)(F)F)cc1`, the pKa in series [4] was 4.87. Further, the IC50 in series [5] came out at 60 µM.

As for `N#C/C(=N\O)C(=O)Nc1cccc(C(F)(F)F)c1`, the pKa in series [4] amounted to 4.88.

In series [4], `N#C/C(=N\O)C(=O)Nc1cc(C(F)(F)F)cc(C(F)(F)F)c1` showed a pKa of 4.73.

`N#C/C(=N\O)C(=O)Nc1ccc(F)cc1` gave a pKa in series [4] of 5.01.

`N#C/C(=N\O)C(=O)Nc1cccc(F)c1` yielded a pKa in series [4] of 4.92.

Compound `N#C/C(=N\O)C(=O)Nc1ccccc1F` displayed a pKa in series [4] of 4.87.

Turning to `N#C/C(=N\O)C(=O)Nc1cc(F)cc(F)c1`, in series [4], the pKa came to 4.81.

Turning to `N#C/C(=N\O)C(=O)Nc1ccc([N+](=O)[O-])cc1`, the pKa in series [4] worked out at 4.61.

On to `N#C/C(=N\O)C(=O)Nc1ccccc1`, for which the pKa in series [4] came to 5.12.

With `Cc1ccc(NC(=O)/C(C#N)=N/O)cc1`, the pKa in series [4] was found to be 5.07.

The compound `COc1ccc(NC(=O)/C(C#N)=N/O)cc1` displayed a pKa in series [4] of 5.08.

In turn, `N#C/C(=N\O)C(=O)Nc1ccc(-c2ccccc2)cc1` gave a pKa in series [4] of 5.03.

`N#CC(C(=O)Nc1ccc(C(F)(F)F)cc1)=[N+]([O-])[O-]`: half-maximal inhibition in series [5] (IC50) was put at 17 µM.

Take `N#CC(C(=O)Nc1ccc([N+](=O)[O-])cc1)=[N+]([O-])[O-]`: in series [5], the IC50 came out at 74 µM.

`N#CC(C(=O)Nc1ccc(-c2ccccc2)cc1)=[N+]([O-])[O-]` had an IC50 in series [5] of 26 µM.

For the compound `Cc1oncc1C(=O)Nc1ccc(C(F)(F)F)cc1` [LEFLUNOMIDE], the half-life at 100 µM in series [1] is greater than 24 h. In series [6], the remaining at 24 h, 100 µM was 80%. The Stability entry in series [2] is “Stable”. For the same compound, the half-life in series [3] is 1.17 h. In addition, half-maximal inhibition in series [5] (IC50) was put at 1.6 µM.

The values above are taken from ChEMBL document CHEMBL1649376 (Eur J Med Chem, 2011).
